Source: PubChem BioAssay (The Scripps Research Institute Molecular Screening Center)
HTR1E antagonist: 5-HT1E receptor antagonists, primary screen, cell-based, HTS; 5-hydroxytryptamine receptor 1E (Homo sapiens), P28566; CHO 5-HT1E Ga15 NFAT-bla reporter, FRET, antagonist; inhibition, % at 6 µM; 65,000 tested, 0.99% active;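 active means inhibition above a set limit, the mean inhibition across every tested compound plus 3 SD, cut at about 29% in these data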;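 further: signal is the 460 over 535 nm emission ratio of beta-lactamase substrate; 0% = agonist plus DMSO wells and 100% = wells without agonist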
Target sequence (P28566 whole entry, looked up): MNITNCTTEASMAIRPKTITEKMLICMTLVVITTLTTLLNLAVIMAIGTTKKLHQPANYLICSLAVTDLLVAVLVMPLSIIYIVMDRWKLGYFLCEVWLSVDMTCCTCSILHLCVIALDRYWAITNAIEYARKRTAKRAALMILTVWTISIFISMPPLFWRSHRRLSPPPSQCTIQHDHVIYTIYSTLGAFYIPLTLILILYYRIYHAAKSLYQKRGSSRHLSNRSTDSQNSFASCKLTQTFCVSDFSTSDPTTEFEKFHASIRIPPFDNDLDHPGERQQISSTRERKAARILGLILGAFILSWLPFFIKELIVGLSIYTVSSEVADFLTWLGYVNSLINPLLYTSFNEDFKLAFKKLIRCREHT
5HT1E ag: 5-HT1E receptor agonists, primary screen, cell-based, HTS; CHO 5-HT1E Ga15 NFAT-bla reporter, FRET; 0% DMSO wells, 100% control agonist wells; activation, % at 6 µM; 65,000 tested, 0.69% active;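 active means activation above a set limit, the screen-wide mean activation plus 3 SD, cut at about 8.5% in these data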;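 further: 100% = positive control agonist at 1 µM giving full maximal response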
5-HT1A blocker: human 5-HT1a receptor antagonists, primary screen, cell-based, CHO, Ga15 NFAT-bla reporter. 5-hydroxytryptamine receptor 1A (Homo sapiens), P08908. CHO 5-HT1a Ga15 NFAT-bla reporter, antagonist mode. inhibition, % at 10 µM. 62,000 tested, 0.68% active;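 active means inhibition above the mean of all tested compounds plus 3 SD, cut at about 43% in these data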;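 further: receptor stimulated by 5-CT agonist at 100 nM near EC80; beta-lactamase reporter measured by ratiometric fluorescence of a cleavable substrate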
5HT1a ag: human 5-HT1a receptor agonists, primary screen, cell-based, CHO, Ga15 NFAT-bla reporter; CHO 5-HT1a Ga15 NFAT-bla reporter, FRET ratio; 0% basal, 100% maximal reference agonist; activation, % at 10 µM; 65,000 tested, 0.56% active; AID 567, 2006;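 active means activation above the screen-wide mean activation plus 3 SD, cut at about 19% in these data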;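 further: 0% = DMSO wells and 100% = 5-CT at EC100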
Jurkat tox 60K: cytotoxicity toward Jurkat T cells, primary screen, cytotoxicity control, cell-based, Jurkat E6.1, 60K MLSMR library; Jurkat E6.1 viability, ATP luminescence, 48 h; inhibition, % at 4 µM; 56,000 tested, 1.2% active;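 active means inhibition above the mean inhibition of all tested compounds plus 3 SD, cut at about 28% in these data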
HEK293 NFkB inh: inhibitors of PMA/ionomycin-induced NF-kB reporter, primary screen, antigen receptor NF-kB inhibitor project, cell-based, HEK-293 luciferase reporter, luminescence. HEK-293 NF-kB luciferase reporter. inhibition, % at 3 µM. 62,000 tested, 0.21% active. AID 465, 2006;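 active means inhibition above the mean of all tested compounds plus 3 SD, cut at about 40% in these data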;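 further: 0% = stimulated DMSO wells and 100% = 10 µM reference inhibitor 5653914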
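Material: HEK-293 cells with stable firefly luciferase reporter driven by four HIV NF-kB elements / Also added: PMA plus ionomycin mix as NF-kB-activating stimulus / Compound dosing: 3 µM once, 0.30% DMSO / Times: 1 h pretreatment, 16 h stimulation, 37 °C / Signal: luminescence / Evaluation: per-plate % inhibition versus controls / Benchmarks: DMSO and 10 µM reference inhibitor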
Starred values were filed as active, the others as inactive; x = no result given. The list is not random: actives were taken first. Their share in the collection is about 3.3%.

SMILES	HTR1E antagonist	5HT1E ag	5-HT1A blocker	5HT1a ag	Jurkat tox 60K	HEK293 NFkB inh
CCc1nnc(NC(=O)C(C)Sc2ccccc2)s1 (configuration not stated)	-7.9	1.3	-12.1	-3.7	-0.1	2.8
CC(=O)N1CCN(CC(O)COc2ccc(OCc3ccccc3)cc2)CC1 (configuration not stated)	-9.6	0.1	-4.4	-1.5	2.9	10.0
COc1ccc(C(=O)N2CCN(c3cccc(Cl)c3)CC2)c(OC)c1	11.8	0.8	19.8	0.0	56.5*	15.8
c1ccc2c(c1)[nH]c1c(N3CCC4(CC3)OCCO4)ncnc12	22.4	-0.7	x	4.0	x	x
CN1/C(=C\C(=O)COC(=O)C2COc3ccccc3O2)C(C)(C)c2ccccc21 (configuration not stated)	6.6	0.7	3.7	-0.1	-4.7	-5.5
COc1cccc(C(=O)Nc2cc(=O)n(C)c(=O)n2C)c1	-9.6	0.3	-10.2	-2.4	-5.1	18.8
N#Cc1c(N)nc(SCc2ccncc2)c(C#N)c1-c1cccs1	42.6*	0.0	4.9	0.7	14.5	31.2
CC(=O)NCCOc1nc(N(C)C)nc(N2CCOCC2)n1	2.0	-0.5	-5.5	25.8*	8.4	5.2
Cc1csc(NC(=O)CSc2nnc(-c3ccoc3C)n2Cc2ccco2)n1	10.2	-0.4	21.3	1.6	0.8	-5.7
COc1nc(OC)nc(N2CCC(C(=O)Nc3cccc4c3CCCC4)CC2)n1	1.2	0.3	-0.2	21.9*	-6.5	3.2
CCc1nnc(NC(=O)CSc2nnc(CNc3ccc(Cl)cc3)o2)s1	4.5	0.4	2.2	-2.9	4.0	-0.2
COc1ccc(S(=O)(=O)NCC(=O)N(CC(=O)NCC2CCCO2)c2c(C)cccc2C)cc1 (configuration not stated)	3.7	-1.2	-10.7	-2.1	-9.8	9.6
COc1ccccc1-c1cc(C(F)(F)F)nc(N2CCCC2)n1	2.0	-0.8	-7.2	5.5	x	13.7
COc1ccccc1N=c1oc2cc(O)ccc2cc1C(=O)NCC1CCCO1 (configuration not stated)	-30.2	14.7*	-66.0	53.6*	10.3	5.8
CCOc1ccc2ccccc2c1C(=O)N1CCN(c2ccccc2)CC1	-0.1	0.1	39.7	-2.4	84.6*	18.3
O=C(Nc1nc2ccccc2n1CCOc1ccccc1)c1ccco1	-0.1	0.0	47.5*	0.4	10.6	-1.3
COc1cccc(N2CCN(C(=O)c3ccc(=O)oc3)CC2C)c1 (configuration not stated)	0.7	11.5*	x	1.8	x	x
CN1/C(=C\C(=O)COc2ccc3c(c2)OCO3)C(C)(C)c2ccccc21	0.7	13.8*	10.5	-4.9	8.5	8.0
Cc1cccc2cc(C#N)c(N3CCN(C)CC3)nc12	-5.3	23.4*	-2.7	1.5	-1.1	5.5
COc1ccc(S(=O)(=O)N(CCN2CCOCC2)Cc2cc(OC)ccc2OC)cc1	-2.6	-0.7	11.1	-1.6	3.6	4.0
c1ccc(CN2CCN(c3ncnc4c3[nH]c3ccccc34)CC2)cc1	35.4*	0.7	x	1.2	x	x
CCn1c(-c2ccc(N)cc2)nc2ccccc21	-5.1	0.4	6.9	0.8	-16.6	-8.1
CCOC(=O)N1CCN(CC(O)COc2c(OC)cccc2OC)CC1 (configuration not stated)	-7.1	-0.3	-10.4	168.5*	-9.6	-0.2
C=CCn1c2ccccc2c2nnc(SCCCn3c(=O)[nH]c4ccccc43)nc21	21.5	0.8	47.6*	10.4	x	17.7
Cn1c(=O)[nH]c(=O)c2c1nc(SCC(=O)Nc1ccccc1)n2Cc1ccccc1	-2.4	0.9	-5.3	3.0	5.7	-7.6
O=c1oc2c3c4c(cc2c2c1CCC2)OCCN4CCC3	-1.8	2.7	-17.6	10.5	3.2	11.0
